ChEMBL document CHEMBL1144183, “Synthesis and biological affinity of new imidazo- and indol-arylpiperazine derivatives: further validation of a pharmacophore model for alpha(1)-adrenoceptor antagonists” (Bioorg Med Chem Lett, 2008)

Columns and labels:
[1] = Displacement of [3H]prazosin from alpha1 adrenoceptor in rat cortex membrane; assay type: cell membranes
How it was run: (§1)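 Competitive radioligand binding on rat cerebral cortex membranes. IC50 was converted to Ki by Cheng–Prusoff, Ki = IC50/(1+[L]/Kd). Ki is the mean of three separate experiments, each run in triplicate.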

[2] = Displacement of [3H]rauwolscine from alpha2 adrenoceptor in rat cortex membrane; assay type: cell membranes; how it was run: as §1
[3] = target: T1, 5-hydroxytryptamine receptor 1A (Rattus norvegicus, UniProt P19327); assay: Displacement of [3H]8-OH-DPAT from 5HT1A receptor in rat cortex membrane; assay type: cell membranes; how it was run: as §1
T1 sequence (P19327 whole entry): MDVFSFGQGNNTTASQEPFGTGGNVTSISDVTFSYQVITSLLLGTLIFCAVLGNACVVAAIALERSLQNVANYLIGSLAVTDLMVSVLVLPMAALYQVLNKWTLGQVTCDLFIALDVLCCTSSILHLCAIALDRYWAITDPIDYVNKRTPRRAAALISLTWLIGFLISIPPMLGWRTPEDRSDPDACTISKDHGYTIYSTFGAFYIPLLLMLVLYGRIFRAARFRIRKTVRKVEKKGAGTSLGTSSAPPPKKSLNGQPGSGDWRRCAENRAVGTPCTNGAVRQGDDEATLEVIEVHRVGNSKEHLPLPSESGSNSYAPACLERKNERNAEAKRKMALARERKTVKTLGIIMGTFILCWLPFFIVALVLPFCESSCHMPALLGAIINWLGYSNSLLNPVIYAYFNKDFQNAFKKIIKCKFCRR

[4] = target: T2, Sodium-dependent serotonin transporter (Homo sapiens, UniProt P31645); assay type: cell membranes
Target sequence in this assay (P31645 whole entry): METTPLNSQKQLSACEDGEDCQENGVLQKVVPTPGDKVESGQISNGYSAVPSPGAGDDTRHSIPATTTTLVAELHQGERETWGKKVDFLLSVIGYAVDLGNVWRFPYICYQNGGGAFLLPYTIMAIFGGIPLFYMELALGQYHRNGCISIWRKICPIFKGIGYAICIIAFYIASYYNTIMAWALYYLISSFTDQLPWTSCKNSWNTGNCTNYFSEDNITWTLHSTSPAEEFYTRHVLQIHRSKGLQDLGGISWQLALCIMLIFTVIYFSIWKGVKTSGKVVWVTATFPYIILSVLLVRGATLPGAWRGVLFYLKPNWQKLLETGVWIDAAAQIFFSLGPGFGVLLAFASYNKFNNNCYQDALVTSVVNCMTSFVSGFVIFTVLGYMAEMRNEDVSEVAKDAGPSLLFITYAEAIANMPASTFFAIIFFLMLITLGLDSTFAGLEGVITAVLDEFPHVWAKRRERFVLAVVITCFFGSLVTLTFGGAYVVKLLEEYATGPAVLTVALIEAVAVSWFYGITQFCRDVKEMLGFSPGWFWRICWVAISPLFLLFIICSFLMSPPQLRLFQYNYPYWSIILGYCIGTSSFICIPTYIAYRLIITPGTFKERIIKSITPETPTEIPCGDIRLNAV

Rattus norvegicus [5] = organism: Rattus norvegicus; assay: Ratio of Ki for alpha2 adrenoceptor in rat cortex membrane to Ki for alpha1 adrenoceptor in rat cortex membrane; assay type: cell membranes
Rattus norvegicus [6] = organism: Rattus norvegicus; assay: Ratio of Ki for 5HT1A receptor in rat cortex membrane to Ki for alpha1 adrenoceptor in rat cortex membrane; assay type: cell membranes
[7] = target: T2, Sodium-dependent serotonin transporter; assay: Displacement of [3H]paroxetine from SERT in human platelet membrane at 10 uM; assay type: cell membranes
How it was run: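 Compounds were tested at 10 µM, with percent displacement recorded. Where obtainable, Ki was derived from IC50 by Cheng–Prusoff. Assays were run in triplicate.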
Target sequence in this assay (P31645 whole entry, looked up): as the sequence (P31645 whole entry) above

[8] = target: 5-hydroxytryptamine receptor 2A (Homo sapiens, UniProt P28223); assay: Displacement of [3H]ketanserine from 5HT2A receptor
5-hydroxytryptamine receptor 2A, sequence (P28223 whole entry): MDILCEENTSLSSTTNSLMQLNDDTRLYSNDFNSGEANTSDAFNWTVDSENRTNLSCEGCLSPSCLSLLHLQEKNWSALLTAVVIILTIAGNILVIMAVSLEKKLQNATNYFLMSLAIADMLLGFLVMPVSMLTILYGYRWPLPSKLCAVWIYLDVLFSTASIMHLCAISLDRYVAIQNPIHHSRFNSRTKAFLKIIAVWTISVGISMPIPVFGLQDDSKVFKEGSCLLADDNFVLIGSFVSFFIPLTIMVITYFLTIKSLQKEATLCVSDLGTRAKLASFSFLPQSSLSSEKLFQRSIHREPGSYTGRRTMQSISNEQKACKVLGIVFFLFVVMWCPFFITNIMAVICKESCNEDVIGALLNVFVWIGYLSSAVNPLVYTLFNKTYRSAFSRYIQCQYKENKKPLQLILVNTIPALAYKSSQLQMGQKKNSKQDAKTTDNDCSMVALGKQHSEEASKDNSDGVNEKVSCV

SMILES: CCOc1ccccc1N1CCN(CCCCn2nc(-n3ccc4ccccc43)ccc2=O)CC1
- Ki [1]: 1.1 nM
- Ki [2]: 70.1 nM
- Ki [3]: 27.7 nM
- Ki [4]: 639 nM
- Ratio Ki (Rattus norvegicus [5]): 62.6
- Ratio Ki (Rattus norvegicus [6]): 24.7

SMILES: COc1ccccc1N1CCN(C(=O)CCCn2nc(-n3ccnc3)ccc2=O)CC1
- Ki [1]: 2190 nM
- Ki [2]: 1900 nM
- Ki [3]: 318 nM
- Ki [4]: > 10000 nM
- Ratio Ki (Rattus norvegicus [5]): 0.86
- Ratio Ki (Rattus norvegicus [6]): 0.14
- Activity [7]: 3%

SMILES: CCOc1ccccc1N1CCN(C(=O)CCCn2nc(-n3ccnc3)ccc2=O)CC1
- Ki [1]: 492 nM
- Ki [2]: 1760 nM
- Ki [3]: 2250 nM
- Ki [4]: > 10000 nM
- Ratio Ki (Rattus norvegicus [5]): 3.57
- Ratio Ki (Rattus norvegicus [6]): 4.57
- Activity [7]: 11%

SMILES: CC(C)Oc1ccccc1N1CCN(CCCCn2nc(-n3ccnc3)ccc2=O)CC1
- Ki [1]: 0.4 nM
- Ki [2]: 44 nM
- Ki [3]: 6.8 nM
- Ki [4]: > 10000 nM
- Ratio Ki (Rattus norvegicus [5]): 110
- Ratio Ki (Rattus norvegicus [6]): 17
- Activity [7]: 10%

SMILES: O=c1ccc(-n2ccc3ccccc32)nn1CCCCN1CCN(c2ccc3c(c2)OCCO3)CC1
- Ki [1]: 14 nM
- Ki [2]: 476 nM
- Ki [3]: 627 nM
- Ki [4]: 177 nM
- Ratio Ki (Rattus norvegicus [5]): 34
- Ratio Ki (Rattus norvegicus [6]): 44.8

SMILES: O=c1ccc(-n2ccc3ccccc32)nn1CCCCN1CCN(c2cccc(C(F)(F)F)c2)CC1
- Ki [1]: 60 nM
- Ki [2]: 462 nM
- Ki [3]: 62 nM
- Ki [4]: 109 nM
- Ratio Ki (Rattus norvegicus [5]): 7.7
- Ratio Ki (Rattus norvegicus [6]): 1.03
- Ki [8]: 83 nM

SMILES: O=c1ccc(-n2ccc3ccccc32)nn1CCCCN1CCN(c2ncccn2)CC1
- Ki [1]: 19 nM
- Ki [2]: 725 nM
- Ki [3]: 210 nM
- Ki [4]: > 10000 nM
- Ratio Ki (Rattus norvegicus [5]): 38.1
- Ratio Ki (Rattus norvegicus [6]): 11.1
- Activity [7]: 25%

SMILES: CC(C)Oc1ccccc1N1CCN(CCNC(=O)Cn2nc(-n3ccnc3)ccc2=O)CC1
- Ki [1]: 220 nM
- Ki [2]: 1960 nM
- Ki [3]: 1910 nM
- Ki [4]: > 10000 nM
- Ratio Ki (Rattus norvegicus [5]): 8.89
- Ratio Ki (Rattus norvegicus [6]): 8.7

SMILES: COC(=O)[C@H]1[C@H]2C[C@H]3c4[nH]c5ccccc5c4CCN3C[C@H]2CC[C@@H]1O [RAUWOLSCINE]
- Ki [2]: 4 nM

SMILES: COc1cc2nc(N3CCN(C(=O)c4ccco4)CC3)nc(N)c2cc1OC [PRAZOSIN]
- Ki [1]: 0.24 nM

SMILES: O=c1ccc(-n2ccnc2)nn1CCCCN1CCN(c2cccc(C(F)(F)F)c2)CC1
- Ki [1]: 118 nM
- Ki [2]: 656 nM
- Ki [3]: 13 nM
- Ki [4]: 230 nM
- Ratio Ki (Rattus norvegicus [5]): 5.6
- Ki [8]: 166 nM

SMILES: O=c1ccc(-n2ccnc2)nn1CCCCN1CCN(c2ccc3c(c2)OCCO3)CC1
- Ki [1]: 251 nM
- Ki [2]: 996 nM
- Ki [3]: 937 nM
- Ki [4]: > 10000 nM
- Ratio Ki (Rattus norvegicus [5]): 3.9
- Ratio Ki (Rattus norvegicus [6]): 3.73
- Activity [7]: 26%

SMILES: CC(C)Oc1ccccc1N1CCN(CCCCn2nc(-n3ccc4ccccc43)ccc2=O)CC1
- Ki [1]: 1.7 nM
- Ki [2]: 20.1 nM
- Ki [3]: 22.8 nM
- Ki [4]: 1040 nM
- Ratio Ki (Rattus norvegicus [5]): 12
- Ratio Ki (Rattus norvegicus [6]): 13.6

SMILES: O=c1ccc(-n2ccnc2)nn1CCCCN1CCN(c2ncccn2)CC1
- Ki [1]: 710 nM
- Ki [2]: 1550 nM
- Ki [3]: 890 nM
- Ki [4]: > 10000 nM
- Ratio Ki (Rattus norvegicus [5]): 2.2
- Ratio Ki (Rattus norvegicus [6]): 1.25
- Activity [7]: 5%

SMILES: CCOc1ccccc1N1CCN(CCNC(=O)Cn2nc(-n3ccnc3)ccc2=O)CC1
- Ki [1]: 234 nM
- Ki [2]: 3140 nM
- Ki [3]: 1150 nM
- Ki [4]: 5980 nM
- Ratio Ki (Rattus norvegicus [5]): 13.4
- Ratio Ki (Rattus norvegicus [6]): 4.9

SMILES: CCOc1ccccc1N1CCN(CCCCn2nc(-n3ccnc3)ccc2=O)CC1
- Ki [1]: 0.8 nM
- Ki [2]: 147 nM
- Ki [3]: 14 nM
- Ki [4]: > 10000 nM
- Ratio Ki (Rattus norvegicus [5]): 163
- Ratio Ki (Rattus norvegicus [6]): 15.5
- Activity [7]: 15%

SMILES: COc1ccccc1N1CCN(CCNC(=O)Cn2nc(-n3ccnc3)ccc2=O)CC1
- Ki [1]: 688 nM
- Ki [2]: 2970 nM
- Ki [3]: 2070 nM
- Ki [4]: 3460 nM
- Ratio Ki (Rattus norvegicus [5]): 4.3
- Ratio Ki (Rattus norvegicus [6]): 3

SMILES: CC(C)Oc1ccccc1N1CCN(C(=O)CCCn2nc(-n3ccnc3)ccc2=O)CC1
- Ki [1]: 897 nM
- Ki [2]: 1340 nM
- Ki [3]: 1560 nM
- Ki [4]: > 10000 nM
- Ratio Ki (Rattus norvegicus [5]): 1.49
- Ratio Ki (Rattus norvegicus [6]): 1.73
- Activity [7]: 2%
